Experimental findings from ChEMBL document CHEMBL1146147, “Study on synthesis and biological activity of a galactosylated piperazinyl porphyrin” (Bioorg Med Chem Lett, 2006) are described below.

Data set [1] is described as follows: Anticancer activity against human HNE1 cells with irradiation at 6.25 ug/ml after 18 hrs by MTT assay. The data set is classed as functional. A digest of the protocol:
(§1)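 Human tumour cells (Bel-7404, MCG, HNE1) incubated 18 h with compound at 6.25 ug/ml at 37 °C in air with 5% CO2. Cells irradiated at 650 nm, 20 J/cm²; parallel wells kept unirradiated. Cell death rate read by MTT.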

Data set [2] can be described thus: Partition coefficient of the compound. Type of data set: ADME. The conditions noted are these: octanol/water. A digest of the protocol:
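Compound distributed between the two non-miscible solvents octanol and water. Reported as the octanol/water partition ratio.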

Data set [3] can be described thus: Anticancer activity against human MCG cells at 6.25 ug/ml after 18 hrs by MTT assay. The data set is classed as functional. The gist of the method:
(§2)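 Human tumour cells (Bel-7404 liver, MCG stomach, HNE1 nasopharyngeal) exposed to compound in solution for 18 h at 37 °C under air with 5% CO2, either kept in the dark or irradiated at 650 nm, 20 J/cm². Viability read by MTT; activity reported as percent cell death.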

In data set [4] the test system is BEL-7404 tumor cell line. In words: Anticancer activity against human Bel7404 cells with irradiation at 6.25 ug/ml after 18 hrs by MTT assay. The data set is classed as functional. A digest of the protocol: as §1
Data set [5] can be described thus: Anticancer activity against human MCG cells by MTT assay. The data set is classed as functional. The conditions noted are these: read-out: ID50 (the source's name). A digest of the protocol: (§3)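 MTT assay of human tumour cell lines (Bel-7404 liver, MCG stomach, HNE1 nasopharyngeal carcinoma) run in the absence of light. ID50 is taken as the concentration giving 50% cell death, in ug/ml.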

For data set [6], the system named is BEL-7404 tumor cell line. As to the kind of experiment: Anticancer activity against human Bel7404 cells by MTT assay. The conditions noted are these: read-out: ID50 (the source's name). The data set is classed as functional. The gist of the method:
as §3

A short description of data set [7]: Anticancer activity against human MCG cells with irradiation at 6.25 ug/ml after 18 hrs by MTT assay. Type of data set: functional. A digest of the protocol:
as §1

The nature of data set [8]: Anticancer activity against human HNE1 cells by MTT assay. The data set is classed as functional. The conditions noted are these: read-out: ID50 (the source's name). A digest of the protocol:
as §3

The test system of data set [9] is BEL-7404 tumor cell line. In words: Anticancer activity against human Bel7404 cells at 6.25 ug/ml after 18 hrs by MTT assay. The data set is classed as functional. The gist of the method: as §2
The nature of data set [10]: Anticancer activity against human HNE1 cells at 6.25 ug/ml after 18 hrs by MTT assay. Type of data set: functional. A digest of the protocol: as §2

Each structure is given as a SMILES string. Values after ≈ are worked out from the molar mass of the structure shown. Where only a bound is given, the exact number is not on record here.

On to `O=C([C@H](O)[C@@H](O)[C@H](O[C@@H]1O[C@H](CO)[C@H](O)[C@H](O)[C@H]1O)[C@H](O)CO)N1CCN(c2ccc(-c3c4nc(c(-c5ccc(N6CCN(C(=O)[C@H](O)[C@@H](O)[C@H](O[C@@H]7O[C@H](CO)[C@H](O)[C@H](O)[C@H]7O)[C@H](O)CO)CC6)cc5)c5ccc([nH]5)c(-c5ccc(N6CCN(C(=O)[C@H](O)[C@@H](O)[C@H](O[C@@H]7O[C@H](CO)[C@H](O)[C@H](O)[C@H]7O)[C@H](O)CO)CC6)cc5)c5nc(c(-c6ccc(N7CCN(C(=O)[C@H](O)[C@@H](O)[C@H](O[C@@H]8O[C@H](CO)[C@H](O)[C@H](O)[C@H]8O)[C@H](O)CO)CC7)cc6)c6ccc3[nH]6)C=C5)C=C4)cc2)CC1`, for which the Activity in data set [1] is reported as 96%; in data set [3] it was 19%; in the data set with BEL-7404 tumor cell line [4], 96%; in [7], 96%; with BEL-7404 tumor cell line [9] it was 19%; in data set [10], 19%. Besides, in [2], the Ratio stood at 18. The IC50 in [5] is 35 µg/mL (≈ 15.1 µM); with BEL-7404 tumor cell line [6] it was 29 µg/mL (≈ 12.5 µM); in [8], 33 µg/mL (≈ 14.3 µM).

For the compound `Nc1ccc(-c2c3nc(c(-c4ccc(N)cc4)c4ccc([nH]4)c(-c4ccc(N)cc4)c4nc(c(-c5ccc(N)cc5)c5ccc2[nH]5)C=C4)C=C3)cc1`, in data set [2], the Ratio stood at 42. Also, the IC50 in [5] was 24 µg/mL (≈ 35.6 µM); in the data set with BEL-7404 tumor cell line [6] it was 33 µg/mL (≈ 48.9 µM); in data set [8] it was 28 µg/mL (≈ 41.5 µM).

With `O=c1[nH]cc(F)c(=O)[nH]1` [FLUOROURACIL], the Activity (in data set [3]; in the data set on BEL-7404 tumor cell line [9]; in data set [10]) was 29% in each case.

On to `O=C([C@H](O)[C@@H](O)[C@H](O[C@@H]1O[C@H](CO)[C@H](O)[C@H](O)[C@H]1O)[C@H](O)CO)N1CCNCC1` [GALACTOSYLATEDPIPERAZINE], for which the IC50 (in [5]; in the data set on BEL-7404 tumor cell line [6]; in [8]) was over 50 µg/mL each time.
